Experimental data: ChEMBL document CHEMBL1142496, “Studies on enzyme-cleavable dialkoxymethyl-cyclosaligenyl-2',3'-dideoxy-2',3'-didehydrothymidine monophosphates” (J Med Chem, 2008)

system: not listed separately; experiment: Stability in aqueous 25 mM phosphate buffer at pH 7.3 assessed as hydrolysis half life; format: physicochemical; settings: not given
Summary of the method: (§1)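 Chemical stability in aqueous 25 mM phosphate buffer at pH 7.3 or 7.6. Triester cleavage followed by HPLC; half-life refers to disappearance of the intact triester.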

SMILES | half-life [h]
CC(=O)OC(OC(C)=O)c1cc(C(C)(C)C)cc2c1OP(=O)(OC[C@@H]1C=C[C@H](n3cc(C)c(=O)[nH]c3=O)O1)OC2 (stereo not given in full) | 3.7

system: not listed separately; experiment: Stability in aqueous 25 mM phosphate buffer at pH 7.6 assessed as hydrolysis half life; format: physicochemical; settings: not given; summary of the method: as §1

SMILES | half-life [h]
Cc1cc(C=O)cc2c1OP(=O)(OC[C@@H]1C=C[C@H](n3cc(C)c(=O)[nH]c3=O)O1)OC2 (stereo not given in full) | 0.35
CC(=O)OC(OC(C)=O)c1cc(C)c2c(c1)COP(=O)(OC[C@@H]1C=C[C@H](n3cc(C)c(=O)[nH]c3=O)O1)O2 (stereo not given in full) | 1.9
CC(=O)OC(OC(C)=O)c1cc(C(C)(C)C)cc2c1OP(=O)(OC[C@@H]1C=C[C@H](n3cc(C)c(=O)[nH]c3=O)O1)OC2 (stereo not given in full) | 1.2

system: Human immunodeficiency virus 2; experiment: Antiviral activity against HIV2 in thymidine kinase deficient human CEM/TK- cellss; format: functional, organism-based; settings: Human immunodeficiency virus 2, CEM-TK(-)
Summary of the method: (§2)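 Anti-HIV assay in T-lymphocytes: wild-type CEM/0 cells infected with HIV-1 or HIV-2, and thymidine kinase-deficient CEM/TK⁻ cells infected with HIV-2. Cells grown in RPMI-1640 with 10% heat-inactivated fetal calf serum. Read-out is the 50% effective concentration, given as the mean of two to three independent experiments.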

SMILES | EC50 [nM]
Cc1cc(C=O)cc2c1OP(=O)(OC[C@@H]1C=C[C@H](n3cc(C)c(=O)[nH]c3=O)O1)OC2 (stereo not given in full) | 4500
CC(=O)OC(OC(C)=O)c1cc(C)c2c(c1)COP(=O)(OC[C@@H]1C=C[C@H](n3cc(C)c(=O)[nH]c3=O)O1)O2 (stereo not given in full) | 6300
CC(=O)OC(OC(C)=O)c1cc(C(C)(C)C)cc2c1OP(=O)(OC[C@@H]1C=C[C@H](n3cc(C)c(=O)[nH]c3=O)O1)OC2 (stereo not given in full) | 7300
Cc1cn([C@H]2C=C[C@@H](CO)O2)c(=O)[nH]c1=O [STAVUDINE] | 62000

system: Human immunodeficiency virus; experiment: Antiviral activity against HIV; format: functional, organism-based; settings: Human immunodeficiency virus 1; summary of the method: as §2

SMILES | EC50 [nM]
Cc1cccc2c1OP(=O)(OC[C@@H]1C=C[C@H](n3cc(C)c(=O)[nH]c3=O)O1)OC2 (stereo not given in full) | 100

system: Human immunodeficiency virus 1; experiment: Antiviral activity against HIV1 in human wild type CEM/0 cellss; format: functional, organism-based; settings: Human immunodeficiency virus 1, CCRF-CEM; summary of the method: as §2

SMILES | EC50 [nM]
Cc1cc(C=O)cc2c1OP(=O)(OC[C@@H]1C=C[C@H](n3cc(C)c(=O)[nH]c3=O)O1)OC2 (stereo not given in full) | 450
CC(=O)OC(OC(C)=O)c1cc(C)c2c(c1)COP(=O)(OC[C@@H]1C=C[C@H](n3cc(C)c(=O)[nH]c3=O)O1)O2 (stereo not given in full) | 500
CC(=O)OC(OC(C)=O)c1cc(C(C)(C)C)cc2c1OP(=O)(OC[C@@H]1C=C[C@H](n3cc(C)c(=O)[nH]c3=O)O1)OC2 (stereo not given in full) | 720
Cc1cn([C@H]2C=C[C@@H](CO)O2)c(=O)[nH]c1=O [STAVUDINE] | 860

system: not listed separately; experiment: Stability in human CEM cells extracts at pH 6.9 assessed as hydrolysis half life; format: ADME, CCRF-CEM; settings: CEM cell extracts
Summary of the method: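 Enzymatic stability assay: triesters incubated in CEM cell extracts (pH 6.9) over varied incubation times. Acetic acid was not used to stop the reaction for acid-sensitive compounds. Samples analysed by HPLC to give the half-life of triester cleavage.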

SMILES | half-life [min]
CC(=O)OC(OC(C)=O)c1cc(C(C)(C)C)cc2c1OP(=O)(OC[C@@H]1C=C[C@H](n3cc(C)c(=O)[nH]c3=O)O1)OC2 (stereo not given in full) | < 6

system: not listed separately; experiment: Cytostatic activity against human wild type CEM/0 cellss; format: cell-based, CCRF-CEM; settings: wild-type CEM/0 cells
Summary of the method: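 Cytostatic activity on T-lymphocyte CEM cultures, reported as the 50% cytostatic concentration.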

SMILES | CC50 [nM]
Cc1cc(C=O)cc2c1OP(=O)(OC[C@@H]1C=C[C@H](n3cc(C)c(=O)[nH]c3=O)O1)OC2 (stereo not given in full) | 82000
CC(=O)OC(OC(C)=O)c1cc(C)c2c(c1)COP(=O)(OC[C@@H]1C=C[C@H](n3cc(C)c(=O)[nH]c3=O)O1)O2 (stereo not given in full) | 44000
CC(=O)OC(OC(C)=O)c1cc(C(C)(C)C)cc2c1OP(=O)(OC[C@@H]1C=C[C@H](n3cc(C)c(=O)[nH]c3=O)O1)OC2 (stereo not given in full) | 7900
Cc1cn([C@H]2C=C[C@@H](CO)O2)c(=O)[nH]c1=O [STAVUDINE] | 182000

system: not listed separately; experiment: Stability in RPMI-1640 medium containing 10% heat inactivated fetal calf serum at pH 7.6 assessed as hydrolysis half life; format: physicochemical; settings: cattle, RPMI-1640 medium with 10% heat-inactivated fetal calf serum
Summary of the method: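 Stability in RPMI-1640 culture medium with 10% fetal calf serum heat-inactivated for 30 min at 56 °C (pH 7.6). Handled like the cell-extract incubations, with medium in place of extract; triester half-life and formyl-product formation followed by HPLC.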

SMILES | half-life [h]
Cc1cc(C=O)cc2c1OP(=O)(OC[C@@H]1C=C[C@H](n3cc(C)c(=O)[nH]c3=O)O1)OC2 (stereo not given in full) | 0.7
CC(=O)OC(OC(C)=O)c1cc(C)c2c(c1)COP(=O)(OC[C@@H]1C=C[C@H](n3cc(C)c(=O)[nH]c3=O)O1)O2 (stereo not given in full) | 1.5
CC(=O)OC(OC(C)=O)c1cc(C(C)(C)C)cc2c1OP(=O)(OC[C@@H]1C=C[C@H](n3cc(C)c(=O)[nH]c3=O)O1)OC2 (stereo not given in full) | 1.9

system: Human immunodeficiency virus 2; experiment: Antiviral activity against HIV2 in human wild type CEM/0 cellss; format: functional, organism-based; settings: Human immunodeficiency virus 2, CCRF-CEM; summary of the method: as §2

SMILES | EC50 [nM]
Cc1cc(C=O)cc2c1OP(=O)(OC[C@@H]1C=C[C@H](n3cc(C)c(=O)[nH]c3=O)O1)OC2 (stereo not given in full) | 1270
CC(=O)OC(OC(C)=O)c1cc(C)c2c(c1)COP(=O)(OC[C@@H]1C=C[C@H](n3cc(C)c(=O)[nH]c3=O)O1)O2 (stereo not given in full) | 700
CC(=O)OC(OC(C)=O)c1cc(C(C)(C)C)cc2c1OP(=O)(OC[C@@H]1C=C[C@H](n3cc(C)c(=O)[nH]c3=O)O1)OC2 (stereo not given in full) | 1000
Cc1cn([C@H]2C=C[C@@H](CO)O2)c(=O)[nH]c1=O [STAVUDINE] | 1900
